Measured values: ChEMBL document CHEMBL6083223, “Development of di-arylated 1,2,4-triazole-based derivatives as therapeutic agents against breast cancer: synthesis and biological evaluation” (RSC Med Chem, 2024)
The source made the active and inactive calls. No cut-off for these calls is given here.

Tests used:
MDA-MB-231 [1] = test: Antiproliferative activity against human MDA-MB-231 cells assessed as inhibition of cell growth at 10 uM incubated for 48 hrs by MTT assay; format: functional
Method in brief: (§1)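 Single-concentration screen: cells (ATCC; 37 °C, 5% CO₂) seeded at 4 × 10⁴ per well, adhered overnight, then treated 48 h at 10 μM. Medium removed, MTT (2.5 mg mL⁻¹) added for 4 h, formazan dissolved in DMSO, absorbance read at 570 nm; percent inhibition versus untreated cells.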

MCF7 [2] = test: Antiproliferative activity against human MCF7 cells assessed as inhibition of cell growth at 10 uM incubated for 48 hrs by MTT assay; format: functional; method in brief: as §1
MDA-MB-231 [3] = test: Antiproliferative activity against human MDA-MB-231 cells assessed as inhibition of cell growth incubated for 48 hrs by MTT assay; format: functional, cell-based; settings: MDA-MB-231, 48 h
ZR-75-1 [4] = test: Antiproliferative activity against human ZR-75-1 cells assessed as inhibition of cell growth incubated for 48 hrs by MTT assay; format: functional, cell-based; settings: ZR-75-1, 48 h
MCF7 [5] = test: Antiproliferative activity against human MCF7 cells assessed as inhibition of cell growth incubated for 48 hrs by MTT assay; format: functional, cell-based; settings: MCF7, 48 h
Method in brief: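 MCF-7 exposed 48 h to 0.625, 1.25, 2.5, 5, 10, 20 and 40 μM. MTT (2.5 mg mL⁻¹) added for 4 h, medium removed, formazan solubilized in DMSO, absorbance at 570 nm; percent growth inhibition calculated and IC50 derived.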

ZR-75-1 [6] = test: Antiproliferative activity against human ZR-75-1 cells assessed as inhibition of cell growth at 10 uM incubated for 48 hrs by MTT assay; format: functional; method in brief: as §1
MCF7 [7] = test: Antiproliferative activity against human MCF7 cells assessed as inhibition of cell growth at 1 uM incubated for 48 hrs by MTT assay; format: functional
Method in brief: (§2)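 Positive-control reference measured alongside the single-concentration screen: cells seeded at 4 × 10⁴ per well, adhered overnight, exposed 48 h to doxorubicin at 1 μM. MTT (2.5 mg mL⁻¹) added for 4 h, formazan dissolved in DMSO, absorbance at 570 nm; percent growth inhibition relative to untreated cells.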

ZR-75-1 [8] = test: Antiproliferative activity against human ZR-75-1 cells assessed as inhibition of cell growth at 1 uM incubated for 48 hrs by MTT assay; format: functional; method in brief: as §2
MDA-MB-231 [9] = test: Antiproliferative activity against human MDA-MB-231 cells assessed as inhibition of cell growth at 1 uM incubated for 48 hrs by MTT assay; format: functional; method in brief: as §2
[10] = Half life in monkey liver microsomes; format: ADME, Macaca mulatta, Microsome; settings: rhesus monkey
Method in brief: (§3)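 Substrate depletion: microsomes (0.5 mg mL⁻¹ protein) in 100 mM PBS pH 7.4, 3.3 mM MgCl₂, 1.2 mM NADPH, preincubated 5 min at 37 °C; compound spiked at 5 μM, sampled at 0, 15 and 30 min. Quenched with cold acetonitrile containing diazepam internal standard, LC-MS/MS; triplicate. Log-linear plot of remaining substrate (0 min = 100%) gives parameters.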

MCF7 [11] = test: Induction of autophagy in human MCF7 cells assessed as increase in autophagosome production at 5 to 20 uM by acridine orange staining based fluorescence microscopic analysis; format: functional, cell-based; settings: dose 5-20 µM
Method in brief: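 MCF-7 cells treated at 5, 10 and 20 μM, then stained with 200 nM acridine orange for 10 min at 37 °C and imaged by fluorescence microscopy.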

[12] = Metabolic stability of the compound in dog liver microsomes at 5 uM measured for 30 mins in absence of NADPH by substrate depletion method based LC-MS/MS analysis; format: ADME, Canis lupus familiaris, Microsome; settings: 0.5 h
Method in brief: (§4)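 NADPH-free control incubations: microsomes (0.5 mg mL⁻¹) in 100 mM PBS pH 7.4 with 3.3 mM MgCl₂, no NADPH, 37 °C; compound 5 μM, 0–30 min. Acetonitrile quench with diazepam internal standard, LC-MS/MS; percent remaining versus 0 min, triplicate.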

MCF7 [13] = test: Induction of apoptosis in human MCF7 cells assessed as increase in cleaved PARP protein expression at 5 to 20 uM incubated for 48 hrs by western blot analysis; format: functional, cell-based; settings: dose 5-20 µM
Method in brief: (§5)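 MCF-7 cells (1 × 10⁶ per 100 mm dish, RPMI 1640 with 10% FBS) treated 48 h at 5, 10, 15 and 20 μM, 37 °C. RIPA lysates, Bradford-quantified, 50 μg per lane on SDS-PAGE, PVDF transfer, 5% BSA/TBST block; probed for cleaved PARP (1:1000) and Bax (1:400), band densitometry.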

[14] = Metabolic stability of the compound in human liver microsomes at 5 uM measured for 30 mins in absence of NADPH by substrate depletion method based LC-MS/MS analysis; format: ADME, Microsome; settings: 0.5 h; method in brief: as §4
MCF7 [15] = test: Induction of apoptosis in human MCF7 cells assessed as increase in Bax protein expression at 5 to 20 uM incubated for 48 hrs by western blot analysis; format: functional, cell-based; settings: dose 5-20 µM; method in brief: as §5
[16] = Metabolic stability of the compound in mouse liver microsomes at 5 uM measured for 30 mins in absence of NADPH by substrate depletion method based LC-MS/MS analysis; format: ADME, Microsome; settings: 0.5 h; method in brief: as §4
[17] = Intrinsic clearance in monkey liver microsomes measured per mg protein; format: ADME, Macaca mulatta, Microsome; settings: rhesus monkey; method in brief: as §3
[18] = Metabolic stability of the compound in rat liver microsomes at 5 uM measured for 30 mins in absence of NADPH by substrate depletion method based LC-MS/MS analysis; format: ADME, Microsome; settings: 0.5 h; method in brief: as §4
[19] = Intrinsic clearance in dog liver microsomes measured per mg protein; format: ADME, Canis lupus familiaris, Microsome; settings: read-out: CLH; method in brief: as §3
[20] = Intrinsic clearance in human liver microsomes measured per mg protein; format: ADME, Microsome; method in brief: as §3
[21] = Intrinsic clearance in mouse liver microsomes measured per mg protein; format: ADME, Microsome; method in brief: as §3
[22] = Half life in dog liver microsomes; format: ADME, Canis lupus familiaris, Microsome; method in brief: as §3
[23] = Intrinsic clearance in rat liver microsomes measured per mg protein; format: ADME, Microsome; settings: read-out: CLH; method in brief: as §3
[24] = Half life in human liver microsomes; format: ADME, Microsome; method in brief: as §3
MCF7 [25] = test: Induction of apoptosis in human MCF7 cells assessed as disruption of mitochondrial […] membrane potential by measuring decrease in fluorescence intensity at 5 to 20 uM incubated for 30 mins by Rhodamine123 staining based fluorescence microscopic analysis; format: functional, cell-based; settings: dose 5-20 µM
Method in brief: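 MCF-7 cells treated at 5, 10 and 20 μM; rhodamine 123 (1 μg) added 30 min before the end of treatment, cells rinsed with PBS and examined under a fluorescence microscope for loss of mitochondrial fluorescence.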

[26] = Half life in rat liver microsomes; format: ADME, Microsome; method in brief: as §3
[27] = Metabolic stability of the compound in monkey liver microsomes at 5 uM measured for 30 mins in absence of NADPH by substrate depletion method based LC-MS/MS analysis; format: ADME, Macaca mulatta, Microsome; settings: rhesus monkey, 0.5 h; method in brief: as §4
[28] = Half life in mouse liver microsomes; format: ADME, Microsome; method in brief: as §3
MCF7 [29] = test: Increase in reactive oxygen species production in human MCF7 cells treated with higher concentrations by DCFH-DA staining based fluorescence microscopic analysis; format: functional, cell-based
[30] = Cytotoxicity against human MCF-10A cells assessed as inhibition of cell growth incubated for 24 hrs by MTT assay; format: toxicity, cell-based
Method in brief: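 Non-tumorigenic MCF-10A breast epithelial cells in 96-well plates (5% CO₂) exposed 24 h to 10, 50 and 100 μM. MTT (2.5 mg mL⁻¹) for 4 h, formazan dissolved in DMSO, absorbance at 570 nm; percent growth inhibition calculated to estimate IC50.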

## COc1ccc(-n2cnc(-c3ccc(F)cc3)n2)cc1OC
MDA-MB-231 [1]
  inhibition at 10 µM: 16.8%
MCF7 [2]
  inhibition at 10 µM: 17.6%

## COc1cc(-n2cnc(-c3cccc(C(F)(F)F)c3)n2)cc(OC)c1OC
MDA-MB-231 [3]
  IC50: 94 µM
ZR-75-1 [4]
  IC50: 98 µM
MCF7 [5]
  IC50: 11 µM
ZR-75-1 [6]
  inhibition at 10 µM: 2.39%
MDA-MB-231 [1]
  inhibition at 10 µM: 5.77%
MCF7 [2]
  inhibition at 10 µM: 48.6%

## COc1cc(-n2cnc(-c3cccc(N)c3)n2)cc(OC)c1OC
MDA-MB-231 [3]
  IC50: 21 µM
ZR-75-1 [4]
  IC50: 71 µM
MCF7 [5]
  IC50: 5.7 µM
ZR-75-1 [6]
  inhibition at 10 µM: 12.1%
MDA-MB-231 [1]
  inhibition at 10 µM: 22.7%
MCF7 [2]
  inhibition at 10 µM: 57.6%

## COc1cccc2c1C(=O)c1c(O)c3c(c(O)c1C2=O)C[C@@](O)(C(=O)CO)C[C@@H]3O[C@H]1C[C@H](N)[C@H](O)[C@H](C)O1 [DOXORUBICIN]
MDA-MB-231 [3]
  IC50: 1.7 µM
ZR-75-1 [4]
  IC50: 1.2 µM
MCF7 [7]
  inhibition at 1 µM: 45.5%
ZR-75-1 [8]
  inhibition at 1 µM: 45.5%
MDA-MB-231 [9]
  inhibition at 1 µM: 37.9%

## COc1ccc(-n2cnc(-c3ccc(Cl)cc3)n2)cc1OC
ZR-75-1 [6]
  inhibition at 10 µM: 0%
MDA-MB-231 [1]
  inhibition at 10 µM: 0%
MCF7 [2]
  inhibition at 10 µM: 9.2%

## c1ccc2c(-c3ncn(-c4ccc5c(c4)OCO5)n3)cccc2c1
MDA-MB-231 [1]
  inhibition at 10 µM: 15.3%
MCF7 [2]
  inhibition at 10 µM: 5.71%

## COc1cc(-n2cnc(-c3ccc(F)cc3)n2)cc(OC)c1OC
MDA-MB-231 [1]
  inhibition at 10 µM: 23.1%
MCF7 [2]
  inhibition at 10 µM: 20.2%

## COc1ccc(-n2cnc(-c3ccc(C(F)(F)F)cc3)n2)cc1OC
MDA-MB-231 [1]
  inhibition at 10 µM: 15.8%
MCF7 [2]
  inhibition at 10 µM: 21.3%

## COc1cc(-n2cnc(-c3ccc(F)c(F)c3)n2)cc(OC)c1OC
MDA-MB-231 [1]
  inhibition at 10 µM: 23.4%
MCF7 [2]
  inhibition at 10 µM: 23.3%

## COc1ccc(-c2ncn(-c3cc(OC)c(OC)c(OC)c3)n2)cc1F
[10]
  half-life: 60 min
MDA-MB-231 [3]
  IC50: 17 µM
ZR-75-1 [4]
  IC50: 34 µM
MCF7 [5]
  IC50: 4.8 µM
MCF7 [11]
  Activity: Active
[12]
  Stability: Stable
MCF7 [13]
  Activity: Active
ZR-75-1 [6]
  inhibition at 10 µM: 6.41%
[14]
  Stability: Stable
MDA-MB-231 [1]
  inhibition at 10 µM: 32.1%
MCF7 [15]
  Activity: Active
[16]
  Stability: Stable
[17]
  microsomal CLint: 23 µL/min/mg
[18]
  Stability: Stable
[19]
  microsomal CLint: > 53 µL/min/mg
[20]
  microsomal CLint: 13 µL/min/mg
[21]
  microsomal CLint: 41 µL/min/mg
[22]
  half-life: < 30 min
[23]
  microsomal CLint: > 86.1 µL/min/mg
[24]
  half-life: > 60 min
MCF7 [25]
  Activity: Active
[26]
  half-life: < 30 min
[27]
  Stability: Stable
[28]
  half-life: 34 min
MCF7 [2]
  inhibition at 10 µM: 51.3%
MCF7 [29]
  Activity: Active
[30]
  IC50 at 24 h: > 100 µM

## COc1cc(-n2cnc(-c3cccc4ccccc34)n2)cc(OC)c1OC
MDA-MB-231 [1]
  inhibition at 10 µM: 22.6%
MCF7 [2]
  inhibition at 10 µM: 13.4%
